Laboratory results as given in PMC10617019 (Nature cell biology, 2023).

Assays:
[1] = test system: RIPK1 proline hydroxylation (EGLN); experiment: RIPK1 proline hydroxylation in cells, pan-hydroxylation antibody; format: cell-based, murine; conditions: MEFs with Flag-mRIPK1; CoCl2 400 μM, 16 h
Procedure, shortened: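 MEFs were transduced with a Flag-mouse RIPK1 expression vector for 24 h, then treated with CoCl2 (400 μM) for a further 16 h. Lysates were immunoprecipitated with anti-Flag and the complexes immunoblotted with an anti-pan-hydroxylation antibody. Three independent experiments were run.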

[2] = test system: RIPK1, RIPK3 and MLKL activation; experiment: RIPK1, RIPK3 and MLKL activation by EGLN inhibitors; format: cell-based, mouse; conditions: MEFs; for hallmarks of RIPK1, RIPK3 and MLKL activation, inhibitor alone: immunoblotting; for concentration needed to activate RIPK1 and necroptosis: concentration series
[3] = test system: pVHL interaction with RIPK1; experiment: pVHL-RIPK1 interaction in cells; format: cell-based; conditions: DFO 200 μM; co-immunoprecipitation
Procedure, shortened: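 RIPK1⁻/⁻ HT-29 cells were infected with expression vectors and treated with DFO 200 μM. Immunocomplexes were washed three times (20 mM Tris pH 8.0, 100 mM NaCl, 1 mM EDTA, 0.5% NP-40), resolved by SDS-PAGE and immunoblotted.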

[4] = test system: WT mice (liver); experiment: FG-4592 in vivo, WT mice: liver damage, RIPK1 activation, cell death, cytokines
[5] = test system: Mlkl knockout cells; experiment: FG-4592-induced cell death in WT and Mlkl knockout cells; format: cell-based; conditions: n = 3
[6] = test system: Pro195 hydroxylation of RIPK1; experiment: RIPK1 Pro195/Pro196 hydroxylation in cells; format: cell-based; conditions: high doses only
[7] = test system: MEFs; experiment: TSZ-induced cell death with FG-4592, MEFs; format: cell-based, mouse; conditions: FG-4592 200 μM; TNFα 10 ng/mL, SM164 50 nM, zVAD.fmk 20 μM; n = 3
Procedure, shortened: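 MEFs were given TNFα 10 ng/mL, SM164 50 nM and zVAD.fmk 20 μM, with or without test compound at 200 μM. Cell death was read by propidium iodide uptake: PI-positive and total cells were counted under an inverted fluorescence microscope. n = 3 biological independent samples, mean ± s.d., two-way ANOVA.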

[8] = test system: HT-29 cells; experiment: RIPK1 activation and necroptosis by FG-4592, HT-29 cells; format: cell-based
[9] = test system: MEFs; experiment: cell death with EGLN inhibitor, MEFs; format: cell-based, mouse
Procedure, shortened: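 MEFs in DMEM/10% FBS/1% penicillin-streptomycin were treated with graded test compound concentrations. Cell death was measured by propidium iodide uptake, counting PI-positive versus total cells by fluorescence microscopy (mean ± s.d., n = 3 biological samples). p-RIPK1-S166 and p-MLKL-S345 were immunoblotted across the concentration series after 48 h, and at 400 μM over a time course.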

[10] = test system: proline hydroxylation of RIPK1 at Pro196; experiment: RIPK1 Pro196 hydroxylation in mouse liver in vivo; conditions: WT mouse liver; i.p. 50 or 250 mg kg^−1 every 24 h for 2 d; n = 3
[11] = test system: WT and Ripk1 P196A/P196A mice; experiment: FG-4592 in WT and Ripk1 P196A/P196A mice; format: in vivo; conditions: FG-4592 25 mg kg^−1 i.p., 7 days
[12] = test system: human skin fibroblast cells; experiment: hypoxia-induced cell death, human skin fibroblasts; format: cell-based; conditions: 1% O2, 48 h; primary fibroblasts; propidium iodide uptake; n = 3
Procedure, shortened: (§1)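 Jurkat, THP-1 and primary fibroblasts were exposed to 1% O2 for 48 h. Cell death was measured by propidium iodide uptake, counting PI-positive and total cells under an inverted fluorescence microscope. Values are mean ± s.d., n = 3 biological samples, compared by unpaired two-tailed t-test.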

[13] = test system: Jurkat cells; experiment: hypoxia-induced cell death, Jurkat; format: cell-based; conditions: 1% O2, 48 h; propidium iodide uptake; n = 3
Procedure, shortened: as §1

[14] = test system: Vhl LKO mice (liver); experiment: Nec-1s in Vhl LKO mice; format: in vivo, mouse; conditions: Nec-1s in drinking water, 7 days; n = 6
[15] = test system: Ripk1 P196A/P196A mice; experiment: Nec-1s in Ripk1 P196A/P196A mice; format: in vivo, mouse; conditions: Nec-1s in drinking water, 7 d; n = 5-6
[16] = test system: 786-O cells; experiment: TNFα/5z7/SM-164-induced RDA in 786-O cells; format: cell-based; conditions: Nec-1s 10 μM; TNFα 10 ng/mL; SM-164 50 nM; 5z7 500 nM; n = 3
Procedure, shortened: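 VHL-deficient 786-O cells were treated with TNFα, 5z7 and SM-164, with or without Nec-1s, for different times. Viability was read by ATP-Glo luminescence, expressed as a percentage of untreated wells after subtracting the blank-well background.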

[17] = test system: HT-29 cells; experiment: hypoxia-induced cell death, HT-29; format: cell-based; conditions: 1% O2; Nec-1s 25 μM; propidium iodide uptake; n = 3
Procedure, shortened: (§2)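 HT-29 and L929 cells were held at 1% O2 with or without 25 μM Nec-1s; L929 were kept in DMEM with 10% FBS and 1% penicillin/streptomycin. Cell death was measured by propidium iodide uptake, counting PI-positive and total cells under an inverted fluorescence microscope. Values are mean ± s.d., n = 3 biological samples.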

[18] = test system: Egln1−/− MEFs; experiment: TSZ- or TNFα/5z7-induced cell death, Egln1−/− MEFs; format: cell-based, mouse; conditions: induced by TSZ or by TNFα + 5z7 (200 nM); n = 3
Procedure, shortened: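 Knockout MEFs were given TNFα 10 ng/mL + SM164 50 nM + zVAD.fmk 20 μM, or TNFα 10 ng/mL + 5z7 200 nM, each ± RIPK1-inhibitor test compound. TSZ death was read by PI uptake: PI-positive and total cells counted by fluorescence microscopy. TNFα/5z7 viability was read by ATP-Glo luminescence, background-subtracted, as % of untreated wells. n = 3 biological samples, mean ± s.d., two-way ANOVA.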

[19] = test system: Vhl knockout MEFs; experiment: hypoxia-induced necroptosis in Vhl-deleted MEFs; format: cell-based, mouse; conditions: 1% O2; Nec-1s printed as 25 M; propidium iodide uptake; n = 3
[20] = test system: human RIPK1 and RIPK1-P195A mutant; experiment: p-RIPK1-S166 in 293T cells overexpressing WT or P195A RIPK1; format: cell-based; conditions: overexpressed RIPK1, 10 μM Nec-1s, n = 3
[21] = test system: THP-1 cells; experiment: hypoxia-induced cell death, THP-1; format: cell-based; conditions: 1% O2, 48 h; propidium iodide uptake; n = 3
Procedure, shortened: as §1

[22] = test system: primary Ripk1 P196A MEFs; experiment: TSZ or TNFα/SM-164-induced cell death and p-RIPK1-S166 in Ripk1 P196A MEFs; format: cell-based, mouse; conditions: Nec-1s 20 μM, n = 3
[23] = test system: L929 cells; experiment: hypoxia-induced cell death, L929; format: cell-based; conditions: 1% O2; Nec-1s 25 μM; propidium iodide uptake; n = 3
Procedure, shortened: as §2

[24] = test system: cIAP1; conditions: cited from earlier work
[25] = test system: monocytes; conditions: cited from earlier work
[26] = test system: EGLN1; experiment: in vitro hydroxylation assay with recombinant EGLN1; format: biochemical; conditions: 37 °C, 1 h, pH 7.5, 50 μM EGLN1, 100 μM substrate; mass spectrometry
[27] = test system: WT RIPK1; experiment: in vitro kinase assay, WT RIPK1; format: biochemical, human; conditions: 100 μM ATP, 30 °C, 30 min, p-RIPK1-S166 immunoblot
[28] = test system: mutant RIPK1-P195A; experiment: in vitro kinase assay, RIPK1-P195A; format: biochemical, human; conditions: 100 μM ATP, 30 °C, 30 min, p-RIPK1-S166 immunoblot

[Cl][Co][Cl] [CoCl2, cobalt chloride]
RIPK1 proline hydroxylation (pan-hydroxylation antibody) [1]: could be blocked
hallmarks of RIPK1, RIPK3 and MLKL activation, inhibitor alone [2]: showed the hallmarks of RIPK1, RIPK3 and MLKL activation
concentration needed to activate RIPK1 and necroptosis [2]: Only high concentrations

CC(=O)N(O)CCCCCNC(=O)CCC(=O)N(O)CCCCCNC(=O)CCC(=O)N(O)CCCCCN [DFO, deferoxamine]
pVHL interaction with RIPK1 [3]: markedly decreased pVHL interaction with RIPK1 in cells
hallmarks of RIPK1, RIPK3 and MLKL activation, inhibitor alone [2]: showed the hallmarks of RIPK1, RIPK3 and MLKL activation
concentration needed to activate RIPK1 and necroptosis [2]: Only high concentrations

Cc1nc(C(=O)NCC(=O)O)c(O)c2ccc(Oc3ccccc3)cc12 [FG-4592]
liver damage, TUNEL^+ cells and p-RIPK1-S166 in liver ([4]; FG-4592 250 mg kg^−1 i.p., every 24 h for 2 d): caused substantial liver damage, with a large number of TUNEL^+ cells and increased p-RIPK1-S166
RIPK1 activation or cell death in liver ([4]; FG-4592 25 or 50 mg kg^−1 i.p., n = 5): did not induce RIPK1 activation or cell death
effect of Mlkl deletion on FG-4592-induced cell death [5]: deletion of Mlkl decreased cell death induced by FG-4592 treatment
RIPK1 hydroxylation, RIPK1 activity and cell death, dose dependence [6]: led to a decrease in the hydroxylation of RIPK1 and corresponding increases in RIPK1 activity and cell death
sensitization to TSZ-induced cell death [7]: could sensitize cells to cell death induced by TSZ treatment
concentration needed to activate RIPK1 and necroptosis [2]: Only high concentrations
RIPK1 activation and necroptosis ([8]; relatively high concentration): activated RIPK1 and induced necroptosis
sensitization to hypoxia-induced cell death ([9]; 1% O2 with or without 200 μM FG-4592, n = 3): could sensitize cell death induced by hypoxia
RIPK1 activation and necroptosis ([9]; MEFs, relatively high concentration, up to 400 μM at indicated times, 48 h): activated RIPK1 and induced necroptosis
RIPK1 Pro196 hydroxylation in vivo [10]: can also reduce the proline hydroxylation of RIPK1 at Pro196 in vivo
HIF pathway induction, RIPK1 activation and cell death [11]: can only induce the HIF pathway, without induction of RIPK1 activation and cell death

CN1C(=O)NC(Cc2c[nH]c3c(Cl)cccc23)C1=O (centres unmarked) [Nec-1s, necrostatin-1s]
hypoxia-induced cell death with Nec-1s [12]: decreased
hypoxia-induced cell death with Nec-1s [13]: decreased
RIPK1 activation, cell death and inflammation in Vhl LKO mice [14]: blocked RIPK1 activation, cell death and inflammation in Vhl hepatocyte-specific knockout mice
cell death and inflammation in Ripk1 P196A/P196A mice with Nec-1s [15]: decreased cell death and inflammation in Ripk1^P196A/P196A mice
RDA induced by TNFα, 5z7 and SM-164 with Nec-1s [16]: could be blocked by Nec-1s
hypoxia-induced cell death with Nec-1s [17]: decreased
cell death of Egln1−/− MEFs with Nec-1s [18]: blocked the cell death of Egln1^−/− MEFs induced by either TSZ or a combination of TNFα and 5z7
hypoxia-induced necroptosis in Vhl-deleted MEFs with Nec-1s [19]: could be decreased with the administration of Nec-1s
inhibition of p-RIPK1-S166 (WT and P195A RIPK1) [20]: effectively inhibited
hypoxia-induced cell death with Nec-1s [21]: decreased
increased cell death and RIPK1 activation with Nec-1s [22]: both the increased cell death and RIPK1 activation were inhibited
hypoxia-induced cell death with Nec-1s [23]: decreased

COC(=O)CNC(=O)C(=O)OC [dimethyloxalylglycine]
cIAP1 expression [24]: caused a decrease in cellular inhibitor of apoptosis protein-1 (cIAP1) expression
RIPK1 activation and caspase-independent cell death [25]: induce RIPK1 activation and caspase-independent cell death in monocytes

COc1nccnc1NS(=O)(=O)c1ccc(NC(=O)/C=C/c2ccc([N+](=O)[O-])s2)cc1 [necrosulfonamide]
suppression of FG-4592-induced cell death ([8]; 10 μM necrosulfonamide, 48 h, n = 3): can also suppress cell death induced by treatment with FG-4592 in HT-29 cells

KNGGTLYYMAPEHLNDVNAKP [synthetic RIPK1 peptide]
hydroxylation by recombinant EGLN1 [26]: recombinant EGLN1 hydroxylated a synthetic RIPK1 peptide containing Pro195

recombinant pVHL: purified recombinant von Hippel–Lindau protein
inhibition of RIPK1 kinase activity [27]: could dramatically inhibit induction of the kinase activity of WT RIPK1
inhibition of RIPK1 kinase activity [28]: but not mutant RIPK1-P195A
